High-throughput results from PubChem.
Shown are actives, neighbours in structure and some others; about 4.6% of the full set was active somewhere.
TAAR1 ag = agonists of human TAAR1; CHO RD-HGA16 TAAR1, Fluo-8 calcium fluorescence; vehicle wells 0%, saturating PEA agonist 100%; activation, % at 3 µM; 0.99% of 360,000 active;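 active = activation above the mean activation of all test compounds in the run plus 3 SD, cut at about 38% in these data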
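System: CHO-derived RD-HGA16 cells with stable Gα16 and human TAAR1. Times: 17-24 h plating, Fluo-8 75 min 37 °C, 30 min RT. Measured by: calcium-sensitive Fluo-8 signal, excitation 470-495, emission 515-575 nm. Read-out basis: % activation relative to PEA EC100 response. Control set: DMSO and PEA EC100. Repeats: no replicates (n 1).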
GPR7 antag = human neuropeptides B/W receptor 1 antagonism | P48145 | GPR7-expressing cells, fluorescence antagonist assay | inhibition, % at 4.4 µM | 1.1% of 290,000 active | AID 1861; in the data active = inhibition above about 16%, passing the limit was not always enough;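 also: cells stimulated with the agonist NPW; 0% = agonist with vehicle and 100% = vehicle without agonist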
TAAR1 antagonist = human TAAR1 antagonism; Q96RJ0; 1.5% of 360,000 active; inhibition, % at 3 µM; CHO RD-HGA16 TAAR1, Fluo-8 calcium fluorescence, antagonist;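 active = inhibition above a per-plate cutoff, the mean inhibition of test compounds on that plate plus 3 SD, cut at about 49% in these data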;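 also: 0% = DMSO plus EC80 beta-PEA response and 100% = DMSO alone without agonist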
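Test system: CHO RD-HGA16 cells bearing hTAAR1 | Reagent: β-PEA, EC80 | Compound dosing: 3 µM, single point | Schedule: Dye loading 75 min at 37 °C, then 30 min room temperature | Signal: Calcium fluorescence with Fluo-8 | Evaluation: Percent inhibition of PEA-evoked calcium signal, max/basal emission ratio | Control set: DMSO-only wells and EC80 β-PEA-stimulated wells | Repeats: Singlicate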
OX1R antag-1 = antagonists of human orexin 1 receptor; inhibition, % at 5 µM; CHO/OX1R cells, Fluo-8 calcium fluorescence, orexin A; 0.43% of 330,000 active; AID 434989; O43613;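 active = inhibition above its plate's threshold, mean inhibition of all tested compounds on the plate plus 3 SD, cut at about 37% in these data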;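 also: 0% = orexin A challenge wells and 100% = SB-334867-A antagonist wells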
Target sequence (O43613 whole entry, looked up): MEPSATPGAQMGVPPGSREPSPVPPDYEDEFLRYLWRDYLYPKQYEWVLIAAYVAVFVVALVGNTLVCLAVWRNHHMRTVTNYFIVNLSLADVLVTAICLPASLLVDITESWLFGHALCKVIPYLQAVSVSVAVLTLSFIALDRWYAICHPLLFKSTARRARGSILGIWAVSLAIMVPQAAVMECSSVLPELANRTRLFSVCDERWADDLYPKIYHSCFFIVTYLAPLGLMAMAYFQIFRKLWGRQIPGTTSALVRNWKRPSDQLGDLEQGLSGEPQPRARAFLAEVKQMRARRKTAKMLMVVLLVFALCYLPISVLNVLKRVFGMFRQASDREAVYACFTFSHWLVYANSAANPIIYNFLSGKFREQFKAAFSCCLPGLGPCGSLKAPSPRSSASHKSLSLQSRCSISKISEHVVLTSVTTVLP
CHO parental Ca = counter-screen for OX1R antagonists: effect in parental CHO cells; 0.63% of 330,000 active; inhibition, % at 5.6 µM; parental CHO-K1, ATP-induced calcium, Fluo-8 fluorescence; AID 463079;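 active = inhibition above that plate's mean sample inhibition plus 3 SD, cut at about 26% in these data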;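 also: 0% = ATP-challenged DMSO wells and 100% = DMSO wells without ATP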
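Assay system – parental CHO cells · Reagent – ATP stimulus · Detection – intracellular calcium via Fluo-8 no-wash fluorescent dye · Evaluation – percent inhibition of ATP-evoked calcium rise, normalized to controls · Controls – ATP wells versus no-ATP DMSO wells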
OX1R antag-2 = antagonists of human orexin 1 receptor (OX1R) | O43613 | OX1R-expressing cells, FRET antagonist read-out | AID 485270 | inhibition, % at 6.6 µM | 1.8% of 330,000 active; in the data active = inhibition mostly above about 38%, no sharp cut-off; inactive = mostly below about 40%;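 also: 0% = agonist challenge alone and 100% = reference antagonist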
OX1R Fluo8 conf = OX1R (human) antagonism, confirmed | CHO/OX1R cells, orexin A calcium Fluo-8 fluorescence | shares compounds with OX1R antag-1 | 38% of 1,100 active | AID 492963 | inhibition, % at 5 µM; in the data active = inhibition above about 29%;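 also: 0% = agonist challenge alone and 100% = reference antagonist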
CHO Ca triplic = counter-screen for OX1R antagonists: effect in parental CHO cells | shares compounds with OX1R antag-1 | parental CHO-K1, ATP-induced calcium, Fluo-8 fluorescence | inhibition, % at 5.6 µM | 9.3% of 1,100 active;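 active = inhibition above a per-plate limit, the mean inhibition of that plate's test compounds plus 3 SD, cut at about 25% in these data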;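 also: 0% = ATP challenge with DMSO and 100% = DMSO without ATP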
OX1R HTRF conf = confirmation of human orexin 1 receptor antagonists, HTRF format; shares compounds with OX1R antag-2; OX1R-expressing cells, HTRF antagonist assay; inhibition, % at 6.6 µM; 49% of 1,800 active; in the data active = inhibition above about 55%;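 also: CHO cells expressing OX1R stimulated with orexin A at about EC80; 0% = agonist challenge alone and 100% = reference antagonist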
CHO-K1 HTRF cnt = counter-screen: parental CHO-K1 HTRF response. parental CHO-K1 cells, HTRF counterscreen. shares compounds with OX1R antag-2. 48% of 1,800 active. inhibition, % at 6.6 µM; in the data active = inhibition above about 17%;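 also: 0% = agonist challenge with vehicle and 100% = vehicle alone without agonist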
* = called active by the depositor.

`CCC(C)(C)NC(=O)CN(C(=O)c1csnn1)c1ccccc1-c1ccccc1` gave TAAR1 ag 13, GPR7 antag -11, TAAR1 antagonist -2, OX1R antag-1 72*, CHO parental Ca -24, OX1R antag-2 87*, OX1R Fluo8 conf 32*, CHO Ca triplic 11, OX1R HTRF conf 84* and CHO-K1 HTRF cnt 4.
For Cc1ccnc(NC(=O)c2oc3ccccc3c2C)c1 the results were TAAR1 ag 2, TAAR1 antagonist -12, OX1R antag-1 51*, CHO parental Ca -10, OX1R antag-2 96*, OX1R Fluo8 conf 49*, CHO Ca triplic -9, OX1R HTRF conf 91* and CHO-K1 HTRF cnt 15.
Cc1cc(C)cc(CSCC(=O)N/N=C/c2ccc(OCC(=O)NCc3ccco3)cc2)c1 was read as GPR7 antag 2, OX1R antag-1 50*, CHO parental Ca -20, OX1R antag-2 58*, OX1R Fluo8 conf 32*, CHO Ca triplic -2, OX1R HTRF conf 54 and CHO-K1 HTRF cnt 7.
For CC1(C(=O)NS(=O)(=O)c2ccccc2Cl)CCN1C(=O)c1ccco1 (stereo not drawn) the results were TAAR1 ag 7 and TAAR1 antagonist -10.
Screening O=S(=O)(NCCOc1ccccc1Cl)c1ccc2oc3ccccc3c2c1 returned TAAR1 ag 6, GPR7 antag -3, TAAR1 antagonist 3, OX1R antag-1 55*, CHO parental Ca 10, OX1R antag-2 99*, OX1R Fluo8 conf 8, CHO Ca triplic -9, OX1R HTRF conf 66* and CHO-K1 HTRF cnt -9.
Screening CCC(C)(C)NC(=O)C(c1ccccc1Cl)N(C(=O)CCC(=O)Nc1cc(C)on1)C(C)(C)C (stereo not drawn) returned TAAR1 ag 3, GPR7 antag 6, TAAR1 antagonist -19, OX1R antag-1 -16, CHO parental Ca -13 and OX1R antag-2 8.
For Cc1ccc2nc(SCC(=O)c3c(C)[nH]c4ccccc34)[nH]c2c1 the results were TAAR1 ag 9, GPR7 antag -3, TAAR1 antagonist 28, OX1R antag-1 32, CHO parental Ca -11, OX1R antag-2 89*, OX1R Fluo8 conf 29*, CHO Ca triplic -5, OX1R HTRF conf 78* and CHO-K1 HTRF cnt -1.
Screening Cc1ccccc1OCC(O)Cn1c2ccccc2c2ccccc21 (stereo not drawn) returned TAAR1 ag -1, GPR7 antag -14, TAAR1 antagonist 7, OX1R antag-1 -29, CHO parental Ca -19 and OX1R antag-2 8.
O=c1c2ccccc2sn1-c1ccccc1F was read as TAAR1 ag 24 and TAAR1 antagonist 13.
For COc1ccc(NC(=O)CN(C)S(=O)(=O)c2ccc3[nH]c(=O)oc3c2)cc1 the results were TAAR1 ag 2, GPR7 antag -15, TAAR1 antagonist 4, OX1R antag-1 38, CHO parental Ca -28, OX1R antag-2 56*, OX1R Fluo8 conf 15, CHO Ca triplic -3, OX1R HTRF conf 36 and CHO-K1 HTRF cnt 7.
`CCCCCCCCNc1ncnc2ccccc12` gave GPR7 antag 8, OX1R antag-1 90*, CHO parental Ca -3, OX1R antag-2 36, OX1R Fluo8 conf 16 and CHO Ca triplic 85*.
